Test results from ChEMBL document CHEMBL5316271, “Microtubule-Stabilizing 1,2,4-Triazolo[1,5-a]pyrimidines as Candidate Therapeutics for Neurodegenerative Disease: Matched Molecular Pair Analyses and Computational Studies Reveal New Structure-Activity Insights” (J Med Chem, 2023).
Values belong to the molecule of their own block, whether it stands above or below them. Calls of active or inactive are those of the source. The rule behind the calls is not given here.

What was measured:
Tubulin (Homo sapiens) [1] = molecular target: T1, Tubulin (Homo sapiens) (UniProt P68371+Q9H4B7+P0DPH7+P68366+Q13509+Q71U36+P04350+Q3ZCM7+P07437+P68363+Q9BQE3+Q6PEY2+Q13885+Q9BVA1+Q9BUF5); test: Induction of microtubule stabilization in human HEK293-A cells assessed as fold change in cellular acetylated alpha-tubulin level at 10 uM incubated for 4 hrs by ELISA relative to cevipabulin; type: cell-based
Outline: (§1)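 QBI293 cells (2 × 10^5/well) treated 4 h with compound or DMSO vehicle; AcTub in whole-cell extracts measured by ELISA with BCA protein normalization. Fold-change in AcTub relative to DMSO then expressed against change produced by positive-control reference compound at 100 nM run alongside, to correct day-to-day responsiveness.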

Primary cortical neuron [2] = test: Induction of microtubule stabilization in rat Primary cortical neuron cells assessed as prevention of okadaic acid induced microtubule collapse by measuring cellular acetylated alpha-tubulin level at 1 uM incubated for 8 hrs by ELISA; type: cell-based
Outline: (§2)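 Embryonic dissociated cortical neurons (mouse or rat) plated 3 × 10^5/well on poly-D-lysine, grown 10 days, then treated 8 h with 15 nM okadaic acid plus compound or vehicle (0.25% DMSO). Homogenate AcTub measured by ELISA; one-way ANOVA versus vehicle without okadaic acid.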

Primary cortical neuron [3] = test: Induction of microtubule stabilization in mouse Primary cortical neuron cells assessed as prevention of okadaic acid induced microtubule collapse by measuring cellular acetylated alpha-tubulin level at 10 uM incubated for 8 hrs by ELISA; type: cell-based; outline: as §2
Tubulin (Homo sapiens) [4] = molecular target: T1, Tubulin (Homo sapiens); test: Induction of microtubule stabilization in human HEK293-A cells assessed as fold change in total alpha-tubulin level reduction at 1 uM incubated for 4 hrs by ELISA relative to control; type: cell-based
Outline: (§3)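 QBI293 cells (2 × 10^5/well) plated overnight, then fresh medium with compound (from 4–20 mM DMSO stocks) or vehicle (0.25–0.3% DMSO) for 4 h. Whole-cell extracts normalized by BCA protein; AcTub and total α-tubulin quantified by ELISA, as fold-change versus DMSO cells; one-way ANOVA.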

Mus musculus = test: Binding affinity to microtubule in CD-1 mouse brain assessed as increase in de-tyrosinated alpha-tubulin level at 1 mg/kg, ip qd for 2 days […]; type: organism-based; settings: time 2.0 day
Outline: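 CD-1 mice (n = 4 per group) got two i.p. doses 1 mg/kg, about 24 h apart, from DMSO stock diluted into 30% Kolliphor EL in PBS pH 7.4; vehicle controls. Cortex and hippocampus taken 4 h after second dose, homogenized in RIPA with protease inhibitors, PMSF, 3 μM trichostatin A; equal protein western blot for Glu-tubulin, α-tubulin, GAPDH; infrared imaging; GluTub/α-Tub ratio versus vehicle.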

Tubulin (Homo sapiens) [5] = molecular target: T1, Tubulin (Homo sapiens); test: Induction of microtubule stabilization in human HEK293-A cells assessed as fold change in cellular acetylated alpha-tubulin level at 1 uM incubated for 4 hrs by ELISA relative to cevipabulin; type: cell-based; outline: as §1
Tubulin (Homo sapiens) [6] = molecular target: T1, Tubulin (Homo sapiens); test: Induction of microtubule stabilization in human HEK293-A cells assessed as fold change as increase in cellular acetylated alpha-tubulin level at 1 uM incubated for 4 hrs by ELISA relative to control; type: cell-based; outline: as §3
Tubulin (Homo sapiens) [7] = molecular target: T1, Tubulin (Homo sapiens); test: Induction of microtubule stabilization in human HEK293-A cells assessed as fold change in total alpha-tubulin level reduction at 10 uM incubated for 4 hrs by ELISA relative to control; type: cell-based; outline: as §3
Tubulin (Homo sapiens) [8] = molecular target: T1, Tubulin (Homo sapiens); test: Induction of microtubule stabilization in human HEK293-A cells assessed as fold change as increase in cellular acetylated alpha-tubulin level at 10 uM incubated for 4 hrs by ELISA relative to control; type: cell-based; outline: as §3

fold change (FC) (Tubulin (Homo sapiens) [1]): 0.33
Compound: C[C@@H](Nc1c(-c2c(F)cc(F)cc2F)c(Cl)nc2ncnn12)C1(C)N=N1

Compound: CC(C)[C@@H](C)Nc1c(-c2c(F)cc(F)cc2F)c(Cl)nc2ncnn12
Activity (Primary cortical neuron [2]): Active | Activity (Primary cortical neuron [3]): Active

fold change (FC) (Tubulin (Homo sapiens) [4]): 1.11
Compound: C[C@@H](Nc1c(-c2c(F)cc(F)cc2F)c(Cl)nc2ncnn12)C1CC1

Compound: CC(C)[C@H](Nc1c(-c2c(F)cc(F)cc2F)c(Cl)nc2ncnn12)C(F)(F)F
Activity (Primary cortical neuron [2]): inactive

Compound: CC(C)[C@@H](C)Nc1c(-c2c(F)cc(C#CCCCO)cc2F)c(Cl)nc2ncnn12
Activity (Primary cortical neuron [3]): Active

Compound: C[C@@H](Nc1c(-c2c(F)cc(OCCCN(C)C)cc2F)c(Cl)nc2ncnn12)C(C)(C)C
Activity (Primary cortical neuron [3]): Active

Compound: CC(C)[C@@H](C)Nc1c(-c2c(F)cc(C#CCCO)cc2F)c(Cl)nc2ncnn12
Activity (Primary cortical neuron [3]): Active

Compound: C[C@@H](Nc1c(-c2c(F)cc(C#CCCO)cc2F)c(Cl)nc2ncnn12)C(C)(C)C
Activity (Mus musculus): Active | Activity (Primary cortical neuron [3]): Active

Compound: C[C@@H](Nc1c(-c2c(F)cc(C#CCCCO)cc2F)c(Cl)nc2ncnn12)C(C)(C)C
Activity (Primary cortical neuron [3]): Active

Compound: C[C@@H](Nc1c(-c2c(F)cc(OCCCO)cc2F)c(Cl)nc2ncnn12)C(C)(C)C
Activity (Primary cortical neuron [3]): inactive

fold change (FC) (Tubulin (Homo sapiens) [5]): 0.54 | fold change (FC) (Tubulin (Homo sapiens) [6]): 3.65 | fold change (FC) (Tubulin (Homo sapiens) [4]): 1.12 | fold change (FC) (Tubulin (Homo sapiens) [7]): 1.38 | fold change (FC) (Tubulin (Homo sapiens) [8]): 7.43 | fold change (FC) (Tubulin (Homo sapiens) [1]): 1.11
Compound: CO[C@H]1C[C@H]2CC[C@@H](C1)N2c1c(-c2ccc(F)cc2F)c(Cl)nc2ncnn12

Compound: CC(C)[C@@H](Nc1c(-c2c(F)cc(F)cc2F)c(Cl)nc2ncnn12)C(F)(F)F
Activity (Primary cortical neuron [2]): inactive

Compound: C[C@@H](Nc1c(-c2c(F)cc(C#CCCN(C)C)cc2F)c(Cl)nc2ncnn12)C(C)(C)C
Activity (Mus musculus): Active | Activity (Primary cortical neuron [3]): Active

Compound: C[C@@H](Nc1c(-c2c(F)cc(C#N)cc2F)c(Cl)nc2ncnn12)C(C)(C)C
Activity (Mus musculus): Active
